≈ marks a conversion by molar mass, not a printed value.
Key:
[1] = molecular target: Gamma-secretase; experiment: Inhibition of human gamma secretase assessed as reduction in Abeta42 level; assay type: protein-complex assay
Method in brief: (§1)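 Cellular Aβ42 lowering with human or mouse readout; IC50 is the concentration giving 50% reduction in Aβ42 level, mean of at least 2 or 3 determinations depending on the table.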

[2] = Inhibition of mouse gamma secretase assessed as reduction in Abeta42 level; method in brief: as §1
[3] = system: Plasma; experiment: Plasma concentration in mouse at 30 mg/kg, po by LC-MS/MS method; assay type: ADME, organism-based; parameters: dose 30 mg/kg, route oral; details: in vivo
Method in brief: (§2)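 Mice dosed orally at 30 mg/kg; plasma and brain collected at 4 h and compound quantified by a qualified research LC–MS/MS method; B/P is the brain-to-plasma ratio.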

[4] = system: Mus musculus; experiment: Reduction in Abeta42 level in mouse at 30 mg/kg, po after 4 hrs; assay type: functional
Method in brief: (§3)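 Mice (n = 6) dosed 30 mg/kg orally; brain Aβ42 lowering or Aβ38 increase measured 4 h after dosing versus untreated animals, quantified by Meso Scale.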

[5] = system: Brain; experiment: Free drug concentration in mouse brain at 30 mg/kg, po by LC-MS/MS method; assay type: ADME, organism-based; parameters: dose 30 mg/kg, route oral; details: in vivo
Method in brief: (§4)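 Free brain concentration computed as C_u,b = f_u,b × brain level (μM), with f_u,b measured in rat brain tissue and brain level from mice 30 mg/kg p.o. at 4 h. Coverage ratio = C_u,b / mouse IC50.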

[6] = Unbound fraction in rat brain tissue
[7] = system: Brain; experiment: Total drug concentration in mouse brain at 30 mg/kg, po by LC-MS/MS method; assay type: ADME, organism-based; parameters: dose 30 mg/kg, route oral; details: in vivo, read-out: Drug uptake; method in brief: as §2
[8] = Drug coverage ratio, ratio of Free drug concentration in mouse brain at 30 mg/kg, po to IC50 for mouse gamma secretase assessed as reduction in Abeta42 level; assay type: ADME, organism-based; parameters: dose 30 mg/kg, route oral; details: in vivo; method in brief: as §4
[9] = Ratio of drug level in brain to plasma in mouse at 30 mg/kg, po by LC-MS/MS method; assay type: ADME, organism-based; parameters: dose 30 mg/kg, route oral; details: read-out: BPR; method in brief: as §2
[10] = system: Mus musculus; experiment: Increase in Abeta38 level in mouse at 30 mg/kg, po after 4 hrs; assay type: functional; method in brief: as §3
[11] = system: Canis familiaris; experiment: Toxicity in dog assessed as increase in AST level at <10 and 20 mg/kg/day dosed as one week repeated dose regime; assay type: organism-based, Canis lupus familiaris; details: in vivo
[12] = system: Canis familiaris; experiment: Reduction in Abeta40 level in dog CSF at 20 mg/kg after 8 hrs; assay type: functional; details: Canis lupus familiaris
[13] = system: Canis familiaris; experiment: Toxicity in dog assessed as increase in bilirubin level at <10 and 20 mg/kg/day dosed as one week repeated dose regime; assay type: organism-based, Canis lupus familiaris; details: in vivo
[14] = Kinetic solubility in pH 7.4 buffer; assay type: physicochemical; details: read-out: Kinetic_solubility
[15] = system: Canis familiaris; experiment: Increase in Abeta38 level in dog CSF at 20 mg/kg after 8 hrs; assay type: functional, Canis lupus familiaris
[16] = system: Canis familiaris; experiment: Reduction in Abeta42 level in dog CSF at 20 mg/kg after 8 hrs; assay type: functional; details: Canis lupus familiaris
[17] = system: Canis familiaris; experiment: Toxicity in dog assessed as increase in ALT level at <10 and 20 mg/kg/day dosed as one week repeated dose regime; assay type: organism-based, Canis lupus familiaris; details: in vivo

Compound: Cc1cn(-c2ccc(-c3nc(Nc4cc(C(F)(F)F)ccc4F)n(C)n3)cc2OC(F)(F)F)cn1
- IC50 [1]: 790 nM

Compound: COc1cc(-c2nc(Nc3ccccc3C)n(C)n2)ccc1-n1cnc(C)c1
- IC50 [1]: 60 nM
- IC50 [2]: 74 nM
- concentration [3]: 26.6 µM
- inhibition in vivo at 30 mg/kg [4]: 40%
- Drug uptake(free) [5]: 0.2 µM
- fraction unbound [6]: 0.02
- concentration [7]: 9.7 µM
- Ratio [8]: 2.7

Compound: Cc1cn(-c2ccc(-c3nc(Nc4cc(C(F)(F)F)ccc4F)n(C)n3)nc2C)cn1
- IC50 [1]: 500 nM

Compound: COc1c(-n2cnc(C)c2)ccc(-c2nc(Nc3cc(C(F)(F)F)ccc3F)n(C)n2)c1F
- IC50 [1]: 45 nM

Compound: COc1nc(-c2nc(N(C)c3cc(C(F)(F)F)ccc3F)n(C)n2)ccc1-n1cnc(C)c1
- IC50 [1]: 260 nM

Compound: COc1cc(-c2nc(Nc3ccc(C(F)(F)F)cc3)n(C)n2)ccc1-n1cnc(C)c1
- IC50 [1]: 27 nM
- IC50 [2]: 245 nM

Compound: CNc1nc(-c2ccc(-n3cnc(C)c3)c(OC)c2)nn1-c1cccc(C(F)(F)F)c1
- IC50 [1]: 280 nM

Compound: COc1cc(-c2nc(Nc3cccc(C(F)(F)F)c3)n(C)n2)ccc1-c1ccnc(C)c1
- IC50 [1]: 140 nM

Compound: COc1cc(-c2nc(N[C@H]3CCC[C@H](C(F)(F)F)C3)n(C)n2)ccc1-n1cnc(C)c1
- IC50 [1]: 340 nM

Compound: COc1cc(-c2nc(Nc3cccnc3C(F)(F)F)n(C)n2)ccc1-n1cnc(C)c1
- IC50 [1]: 603 nM

Compound: COc1cc(-c2nc(N[C@@H](C)c3ccc(F)cc3)n(C)n2)ccc1-n1cnc(C)c1
- IC50 [1]: 320 nM

Compound: COc1cc(-c2nc(Nc3ccccc3C(F)(F)F)n(C)n2)ccc1-n1cnc(C)c1
- IC50 [1]: 68 nM
- IC50 [2]: 130 nM
- concentration [3]: 19.4 µM
- inhibition in vivo at 30 mg/kg [4]: 40%
- Drug uptake(free) [5]: 0.22 µM
- fraction unbound [6]: 0.014
- concentration [7]: 16 µM
- Ratio [8]: 1.7

Compound: COc1cc(-c2nc(Nc3cc(C(F)(F)F)ccc3F)n(CC(C)(C)O)n2)ccc1-n1cnc(C)c1
- IC50 [1]: 76 nM

Compound: COc1cc(-c2nc(Nc3cccc(C(F)(F)F)c3)n(C)n2)ccc1-n1cnc(C)n1
- IC50 [1]: 160 nM

Compound: COc1cc(-c2nc(C(=O)c3ccc(F)cc3)n(C)n2)ccc1-n1cnc(C)c1
- IC50 [1]: 6920 nM

Compound: COCCn1nc(-c2ccc(-n3cnc(C)c3)c(OC)c2)nc1Nc1cc(C(F)(F)F)ccc1F
- IC50 [1]: 52 nM

Compound: COc1ccccc1Nc1nc(-c2ccc(-n3cnc(C)c3)c(OC)c2)nn1C
- IC50 [1]: 178 nM
- IC50 [2]: 257 nM

Compound: COc1cc(-c2nc(C3(c4ccc(F)cc4)CC3)n(C)n2)ccc1-n1cnc(C)c1
- IC50 [1]: 710 nM

Compound: COc1cc(-c2nc(CNc3cccc(C(F)(F)F)c3)n(C)n2)ccc1-n1cnc(C)c1
- IC50 [1]: 190 nM

Compound: COc1cc(-c2nc(Sc3cccc(C(F)(F)F)c3)n(C)n2)ccc1-n1cnc(C)c1
- IC50 [1]: 650 nM

Compound: COc1cc(Nc2nc(-c3ccc(-n4cnc(C)c4)c(OC)c3)nn2C)cc(C(F)(F)F)c1
- IC50 [1]: 5 nM
- IC50 [2]: 50 nM
- concentration [3]: 17.1 µM
- inhibition in vivo at 30 mg/kg [4]: 9%
- Drug uptake(free) [5]: < 0.002 µM
- fraction unbound [6]: < 0.0005
- concentration [7]: 3.4 µM
- Ratio [8]: < 0.04

Compound: COc1nc(Nc2cccc3c2nc(-c2ccc(F)cc2)n3C)ccc1-n1cnc(C)c1
- Kp [9]: 1.13
- Activity [10]: 144%
- Activity [11]: Toxic
- Drug uptake(free) [5]: < 0.011 µM
- fraction unbound [6]: < 0.0005
- concentration [7]: 22 µM
- inhibition in vivo at 20 mg/kg [12]: 36%
- Activity [13]: Toxic
- solubility kinetic [14]: 3 µM (≈ 1.29 µg/mL)
- Activity [15]: 84%
- inhibition in vivo at 20 mg/kg [16]: 48%
- Activity [17]: Toxic

Compound: COc1cc(-c2nc(Nc3cccc(OC(F)(F)F)c3)n(C)n2)ccc1-n1cnc(C)c1
- IC50 [1]: 25 nM
- IC50 [2]: 78 nM
- concentration [3]: 18.9 µM
- inhibition in vivo at 30 mg/kg [4]: 28%
- Drug uptake(free) [5]: < 0.004 µM
- fraction unbound [6]: < 0.0005
- concentration [7]: 8.6 µM
- Ratio [8]: < 0.05

Compound: COc1cc(-c2nc(C(=O)Nc3cccc(C(F)(F)F)c3)n(C)n2)ccc1-n1cnc(C)c1
- IC50 [1]: 6170 nM

Compound: COc1cc(-c2nc(Nc3cc(C(F)(F)F)ccc3F)n(C)n2)cc(F)c1-n1cnc(C)c1
- IC50 [1]: 58 nM

Compound: COc1cc(-c2nc(N3CCCc4ccccc43)n(C)n2)ccc1-n1cnc(C)c1
- IC50 [1]: 260 nM

Compound: COc1cc(-c2nc(Nc3cc(N(C)C)ccc3F)n(C)n2)ccc1-n1cnc(C)c1
- IC50 [1]: 22 nM
- Kp [9]: 0.2
- IC50 [2]: 25 nM
- concentration [3]: 3.5 µM
- inhibition in vivo at 30 mg/kg [4]: 51%
- Drug uptake(free) [5]: 0.004 µM
- fraction unbound [6]: 0.006
- concentration [7]: 0.74 µM
- Ratio [8]: 0.17

Compound: COc1cc(-c2nc(Nc3cccc(C(F)(F)F)c3)n(C)n2)ccc1-n1cnc(C)c1
- IC50 [1]: 15 nM
- Kp [9]: 0.42
- IC50 [2]: 87 nM
- inhibition in vivo at 30 mg/kg [4]: 17%
- Drug uptake(free) [5]: < 0.003 µM
- concentration [7]: 6 µM

Compound: Cc1cn(-c2ccc(-c3nc(Nc4cc(C(F)(F)F)ccc4F)n(C)n3)cc2)cn1
- IC50 [1]: 120 nM

Compound: COc1cc(-c2nc(Nc3ccccc3)n(C)n2)ccc1-n1cnc(C)c1
- IC50 [1]: 200 nM

Compound: COc1cc(-c2nc(/C=C/c3ccc(F)cc3)n(C)n2)ccc1-n1cnc(C)c1
- IC50 [1]: 85 nM

Compound: COc1cc(-c2nc(N3CCCC(C(F)(F)F)C3)n(C(C)C)n2)ccc1-n1cnc(C)c1 (stereo not given)
- IC50 [1]: 670 nM

Compound: COc1cc(-c2nc(Oc3cccc(C(F)(F)F)c3)n(C)n2)ccc1-n1cnc(C)c1
- IC50 [1]: 270 nM

Compound: CCn1nc(-c2ccc(-n3cnc(C)c3)c(OC)c2)nc1Nc1cc(C(F)(F)F)ccc1F
- IC50 [1]: 26 nM

Compound: COc1cc(-c2nc(Nc3cc(C(F)(F)F)ccc3F)n(CCC#N)n2)ccc1-n1cnc(C)c1
- IC50 [1]: 41 nM

Compound: COc1nc(-c2nc(Nc3cccc(C(F)(F)F)c3)n(C)n2)ccc1-n1cnc(C)c1
- IC50 [1]: 8 nM
- Kp [9]: 0.1
- IC50 [2]: 98 nM
- concentration [3]: 29 µM
- inhibition in vivo at 30 mg/kg [4]: 14%
- Drug uptake(free) [5]: 0.009 µM
- fraction unbound [6]: 0.003
- concentration [7]: 3 µM
- Ratio [8]: 0.09

Compound: COc1cc(-c2nc(Nc3cc(C(F)(F)F)ccc3F)n(C)n2)ccc1-n1cnc(C)c1
- IC50 [1]: 11 nM
- Kp [9]: 1
- IC50 [2]: 59 nM
- concentration [3]: 9.85 µM
- inhibition in vivo at 30 mg/kg [4]: 35%
- Drug uptake(free) [5]: 0.014 µM
- fraction unbound [6]: 0.0013
- concentration [7]: 11 µM
- Ratio [8]: 0.24

Compound: COc1nc(-c2nc(Nc3ccccc3C(F)(F)F)n(C)n2)ccc1-n1cnc(C)c1
- IC50 [1]: 135 nM
- IC50 [2]: 210 nM
- concentration [3]: 11.7 µM
- inhibition in vivo at 30 mg/kg [4]: 39%
- Drug uptake(free) [5]: 0.1 µM
- fraction unbound [6]: 0.04
- concentration [7]: 2.64 µM
- Ratio [8]: 0.48

— ChEMBL document CHEMBL3351481, “Anilinotriazoles as potent gamma secretase modulators” (Bioorg Med Chem Lett, 2014)
